We go through one compound from ChEMBL document CHEMBL1148725, “2,2,2-Trichloro-N-({2-[2-(dimethylamino)ethyl]-1,3-dioxo-2,3-dihydro-1H-benzo[de]isoquinolin- 5-yl}carbamoyl)acetamide (UNBS3157), a novel nonhematotoxic naphthalimide derivative with potent antitumor activity” (J Med Chem, 2007).

The subject of series [1] is Mus musculus. As to the kind of experiment: Hematotoxicity in B6D2F1 mouse assessed as platelet count at 160 mg/kg, po. Set-up: dose 160 mg/kg, route oral. The settings on record: in vivo. In kind it is organism-based.
A further series concerns LoVo. Nature of the series: Antiproliferative activity against LoVo cells after 72 hrs by MTT assay. It counts as functional, cell-based, Homo sapiens. The settings on record: Homo sapiens, LoVo, 72 h. Put shortly:
(§1)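 Cells cultured with each compound for three days; growth then read by the MTT colorimetric assay and reported as IC50 (µM).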

The test system of series [2] is A549. Nature of the series: Antiproliferative activity against A549 cells after 72 hrs by MTT assay. In kind it is functional, cell-based, Homo sapiens. The settings on record: Homo sapiens, A549, 72 h. An outline of the steps:
as §1
Background: Formazan colour is commonly taken as a measure of viable cells.

For series [3], the system named is L1210. As to the kind of experiment: Antitumor activity in L1210 cells xenografted B6D2F1 mouse at 20 mg/kg, ip relative to control. It counts as functional. The settings on record: route intraperitoneal. An outline of the steps: (§2)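 Mice grafted with L1210 leukaemia cells on day 0, then dosed i.p. four times weekly on days 1-4 and 8-11. Five mice per group. Outcome is %T/C, the median survival of treated over control. Kruskal-Wallis test followed by Dunn comparisons against control.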

The test system of series [4] is L1210. As to the kind of experiment: Antitumor activity in L1210 cells xenografted B6D2F1 mouse at 120 mg/kg, ip relative to control. It counts as functional. Conditions: route intraperitoneal. Put shortly:
as §2

Series [5] concerns Mus musculus. As to the kind of experiment: Hematotoxicity in B6D2F1 mouse assessed as platelet count at 40 mg/kg, iv. The settings on record: in vivo. It counts as organism-based. Set-up: dose 40 mg/kg, route intravenous.
Series [6] concerns Mus musculus. Nature of the series: Hematotoxicity in B6D2F1 mouse assessed as RBC count at 40 mg/kg, iv. Conditions: in vivo. It counts as organism-based. Set-up: dose 40 mg/kg, route intravenous.
In series [7] the test system is Mus musculus. As to the kind of experiment: Hematotoxicity in B6D2F1 mouse assessed as WBC count at 40 mg/kg, iv. It counts as organism-based. More on the design: dose 40 mg/kg, route intravenous. Conditions: in vivo.
In series [8] the test system is A549. As to the kind of experiment: Antitumor activity against human A549 cells xenografted in mouse at 10 mg/kg, iv. In kind it is functional, organism-based. More on the design: dose 10 mg/kg. Put shortly:
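Human A549 NSCLC cells grafted orthotopically into the lungs of immunocompromised mice. Compound given i.v. at 10 mg/kg. Survival gain assessed by survival curve analysis.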
On the technique in general: Xenograft models place foreign cells or tissue in a host animal.

The target in series [9] is T1, DNA topoisomerase 1 (Homo sapiens) (UniProt P11387).
T1 sequence (whole entry): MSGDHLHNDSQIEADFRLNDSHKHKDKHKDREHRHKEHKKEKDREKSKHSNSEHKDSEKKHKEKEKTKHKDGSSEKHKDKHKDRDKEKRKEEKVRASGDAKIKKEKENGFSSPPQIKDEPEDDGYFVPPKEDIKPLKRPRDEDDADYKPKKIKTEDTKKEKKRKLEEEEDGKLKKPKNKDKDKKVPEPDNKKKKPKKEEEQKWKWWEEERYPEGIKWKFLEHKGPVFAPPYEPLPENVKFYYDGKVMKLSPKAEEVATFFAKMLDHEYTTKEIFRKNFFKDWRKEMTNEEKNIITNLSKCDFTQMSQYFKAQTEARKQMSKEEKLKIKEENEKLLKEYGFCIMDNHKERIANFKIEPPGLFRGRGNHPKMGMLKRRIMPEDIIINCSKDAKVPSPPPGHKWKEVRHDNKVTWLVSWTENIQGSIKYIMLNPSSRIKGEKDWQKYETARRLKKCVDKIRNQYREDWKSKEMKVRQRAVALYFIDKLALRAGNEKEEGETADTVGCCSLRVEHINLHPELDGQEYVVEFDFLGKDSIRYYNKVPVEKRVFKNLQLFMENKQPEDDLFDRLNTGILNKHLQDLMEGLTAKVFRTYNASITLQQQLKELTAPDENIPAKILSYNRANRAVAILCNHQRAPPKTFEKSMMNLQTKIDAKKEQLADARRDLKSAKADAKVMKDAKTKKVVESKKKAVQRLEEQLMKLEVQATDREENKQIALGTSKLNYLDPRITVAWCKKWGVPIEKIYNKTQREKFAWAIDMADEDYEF
Nature of the series: Inhibition of human topoisomerase 1 by DNA unwinding test. An outline of the steps:
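DNA unwinding assay: relaxed pBR322 plasmid converted to supercoiled form in presence of topoisomerase I; compounds at final 4–32 µM (one up to 15–55 µM); ethidium bromide-stained agarose gels; UC50 taken as concentration shifting relaxed band to midpoint between supercoiled and relaxed states.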

The target in series [10] is DNA topoisomerase 2-alpha (Homo sapiens) (UniProt P11388). As to the kind of experiment: Inhibition of human topoisomerase 2-mediated kinetoplast DNA […] at 50 uM. An outline of the steps: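 Topoisomerase II strand-passage activity by kDNA decatenation; compounds at 50 µM; catenated networks stay in wells, decatenated kDNA enters ethidium bromide-stained agarose gel; no-enzyme and no-drug reactions as controls.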
DNA topoisomerase 2-alpha (Homo sapiens), sequence (P11388 whole entry): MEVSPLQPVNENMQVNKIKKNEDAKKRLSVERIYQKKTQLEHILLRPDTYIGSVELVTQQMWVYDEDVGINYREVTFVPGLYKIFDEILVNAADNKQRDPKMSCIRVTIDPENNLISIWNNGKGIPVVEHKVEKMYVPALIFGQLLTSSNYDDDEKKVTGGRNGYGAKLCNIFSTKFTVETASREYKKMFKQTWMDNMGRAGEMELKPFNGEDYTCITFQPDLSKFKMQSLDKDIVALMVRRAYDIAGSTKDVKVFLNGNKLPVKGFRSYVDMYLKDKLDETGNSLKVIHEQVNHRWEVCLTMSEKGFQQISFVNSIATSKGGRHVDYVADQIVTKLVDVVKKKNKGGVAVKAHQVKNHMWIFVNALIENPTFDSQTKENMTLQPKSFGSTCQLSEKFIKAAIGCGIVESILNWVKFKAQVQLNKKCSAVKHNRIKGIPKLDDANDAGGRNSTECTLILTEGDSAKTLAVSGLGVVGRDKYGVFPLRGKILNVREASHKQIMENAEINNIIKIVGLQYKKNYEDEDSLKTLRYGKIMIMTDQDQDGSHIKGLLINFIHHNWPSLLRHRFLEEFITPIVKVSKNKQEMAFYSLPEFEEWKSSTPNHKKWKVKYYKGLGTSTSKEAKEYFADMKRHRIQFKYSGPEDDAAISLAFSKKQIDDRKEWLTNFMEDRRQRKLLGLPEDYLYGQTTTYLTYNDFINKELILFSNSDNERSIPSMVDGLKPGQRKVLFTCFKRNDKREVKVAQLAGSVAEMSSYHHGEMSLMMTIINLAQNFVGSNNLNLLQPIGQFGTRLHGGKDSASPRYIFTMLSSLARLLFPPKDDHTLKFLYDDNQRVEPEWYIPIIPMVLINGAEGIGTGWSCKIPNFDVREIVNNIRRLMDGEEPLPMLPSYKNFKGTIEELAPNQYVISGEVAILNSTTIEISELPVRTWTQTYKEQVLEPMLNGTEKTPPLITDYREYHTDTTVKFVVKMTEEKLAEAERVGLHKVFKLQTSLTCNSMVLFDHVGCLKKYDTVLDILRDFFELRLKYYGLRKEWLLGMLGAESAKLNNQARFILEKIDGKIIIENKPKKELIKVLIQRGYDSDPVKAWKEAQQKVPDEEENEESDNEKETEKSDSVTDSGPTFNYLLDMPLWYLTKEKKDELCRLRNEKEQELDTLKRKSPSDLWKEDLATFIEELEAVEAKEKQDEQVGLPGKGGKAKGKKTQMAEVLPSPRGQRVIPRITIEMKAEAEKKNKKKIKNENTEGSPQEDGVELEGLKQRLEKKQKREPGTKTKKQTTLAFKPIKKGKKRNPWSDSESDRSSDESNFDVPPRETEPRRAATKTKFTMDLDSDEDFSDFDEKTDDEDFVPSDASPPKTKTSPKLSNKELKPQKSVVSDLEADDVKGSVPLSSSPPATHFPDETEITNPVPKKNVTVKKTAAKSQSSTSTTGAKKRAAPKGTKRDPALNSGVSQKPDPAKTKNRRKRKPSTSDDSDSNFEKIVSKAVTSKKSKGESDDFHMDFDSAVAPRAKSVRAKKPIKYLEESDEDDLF

Series [11] relates to PC-3. Nature of the series: Induction of autophagy in human PC3 cells by acridine orange staining at 10 uM after 72 hrs. It counts as functional.
A further series relates to DU-145. As to the kind of experiment: Induction of autophagy in human DU145 cells by acridine orange staining at 10 uM after 72 hrs. In kind it is functional.
The subject of series [12] is PC-3. As to the kind of experiment: Induction of senescence in human PC3 cells. In kind it is functional, cell-based. An outline of the steps: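 SA-β-galactosidase staining of PC-3 and DU-145 prostate cancer cells after 72 h at 10 µM; adriamycin 20 nM as positive control; expressed as percentage of positively stained cells.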

The structures appear in SMILES notation. Activity calls are given as the source filed them. No cut-off for these calls is given here.

One may read the IC50 as the point on the concentration scale where inhibition reaches its midpoint. The low end stands for greater potency, the high end for weaker potency. `CN(C)CCN1C(=O)c2cccc3cc(NC(=O)NC(=O)C(Cl)(Cl)Cl)cc(c23)C1=O`: the Activity was 1005 10^3 /uL in the series on Mus musculus [1]; 205% in the series on L1210 [3]; 281% with L1210 [4]; 430 10^3 /uL in the series on Mus musculus [5]; 9.1 10^6 /uL in the series on Mus musculus [6]; 2.97 10^3 /uL in the series with Mus musculus [7]. Further, the Activity in the series on PC-3 [11] turned out to be 35%; in the series on DU-145, 10%. Further, the IC50 with LoVo and in the series with A549 [2] was 900 nM each time. Also, the result (with A549 [8]; in series [10]) was Active. The compound also yielded a UC50 in series [9] of 40 µM. Besides, the outcome in the series with PC-3 [12] was inactive.
